In the library only some 5% were active in any assay of this set; here they are far more common.
CSC inhib – cancer stem cell inhibition; cancer stem cell-like cells viability, luminescence; inhibition, % at 7.5 µM; actives 1.1% (n = 300,000); AID 2717; in the data active means inhibition above about 75%; tested in HMLE shEcad cells
Beta cell apopt – beta cell apoptosis inhibition; actives 0.8% (n = 300,000); protection from apoptosis, % (no concentration beside the values); INS-1E cytokine-induced death, ATP luminescence, 48 h; percent of positive-control rescue, neutral wells zero;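 active means Every replicate reaches about 75%, or at least half do and their mean reaches it too, limit read from the data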;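 further: 0% = cytokine-treated negative control wells and 100% = positive control rescue; higher means more ATP so stronger rescue from cytokine killing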
Mdm2 MdmX PPI – human Mdm2/MdmX binding inhibition; SaOS-2 split-luciferase Mdm2/MdmX complementation, luminescence; inhibition, % at 8 µM; actives 3% (n = 330,000); AID 485346;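 active means inhibition of at least 50% at 8 µM in the primary screen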
T cruzi repl – blocks replication of Trypanosoma cruzi; actives 1.4% (n = 300,000); T. cruzi beta-gal in NIH3T3, luminescence, 90 h; AID 1885; inhibition, % (no concentration beside the values);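 active means mean inhibition across valid replicates above about 55%, limit read from the data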;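 further: signal also drops with host cell toxicity which is not excluded here; 0% = plate median of DMSO wells and 100% = zero luminescence signal; higher percent means less beta-gal luminescence so fewer parasites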
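Read-out: Parasite load inhibition, % | Test system: Mouse NIH/3T3 fibroblasts infected with β-gal-expressing T. cruzi Tulahuen C4 | Amount: 5,000 cells/well | Medium: DMEM, 2% fetal bovine serum | Signal: GalScreen β-gal luminescence, detergent lysis, 60 min | Timing: 3 h attach, ≥90 h co-culture | Also added: Tulahuen C4 trypomastigotes, 5000/well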
UPR XBP1 act – adaptive UPR (XBP1) activation; CHO-XBP1 luciferase reporter, IRE1-XBP1 UPR activation, luminescence; percent of tunicamycin response, DMSO as zero; activation, % at 20 µM; actives 0.33% (n = 330,000);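 active means versus positive control, 20 µM dose yields 30% or more activation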;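 further: 100% = tunicamycin at 10 µg/mL and 0% = DMSO only wells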
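assay system = CHO-XBP1 luciferase reporter cells | amount = 1000 cells/well | buffer or medium = F12 plus 10% FBS | compound dosing = single point, 20 µM final compound, 1% DMSO | incubation = 16-18 h cell attachment at 37 °C, then 6 h compound exposure | detection = Steady-Glo luminescence read | controls = tunicamycin 10 µg/mL and vehicle-only wells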
CHOP UPR activ – activators of apoptotic arm of unfolded protein response (CHOP); activation, % at 10 µM; CHO-CHOP luciferase reporter, UPR activation, luminescence; percent of tunicamycin response over DMSO baseline; AID 449763; actives 0.34% (n = 330,000);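 active means at 10 µM dose, activation of 40% or more, normalized to positive control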;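 further: 100% = tunicamycin at 10 µg/mL and 0% = DMSO alone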
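measured by = luciferase luminescence | assay system = CHO-CHOP cells, stable luciferase reporter of PERK-eIF2a-CHOP signalling | amount = 500 reporter cells seeded per well | timing = 6 h compound exposure at 37 °C after overnight seeding | controls = positive tunicamycin 10 µg/mL, negative DMSO alone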
Mdm2-MdmX conf – human Mdm2/MdmX binding inhibition, confirmed; actives 55% (n = 10,000); AID 489028; luminescent assay; shares compounds with Mdm2 MdmX PPI; inhibition, % at 8 µM; in the data active means inhibition above about 40%
FLuc counter – inhibits full-length luciferase, flagging false Mdm2/MdmX hits | shares compounds with Mdm2 MdmX PPI | SaOS-2 full-length luciferase counterscreen, luminescence | inhibition, % at 8 µM | actives 77% (n = 6,200) | AID 504607;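 active means mean inhibition at 8 µM reaching about 37%, which flags the compound as non-specific, limit read from the data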;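 further: p53-null SaOS-2 cells with luciferase driven by a doxycycline-inducible promoter; compound on cells about two nights before reading with doxycycline added after day one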
Starred values were filed as active, the others as inactive; ? = inconclusive; / = no result given.

SMILES	CSC inhib	Beta cell apopt	Mdm2 MdmX PPI	T cruzi repl	UPR XBP1 act	CHOP UPR activ	Mdm2-MdmX conf	FLuc counter
C/C(=N/NC(=O)c1ccccn1)c1ccc(O)cc1	23.4	12.2	-30.5	-4.6	-0.3	4.1	/	/
CC/C(=C(/CC)c1ccc(O)cc1)c1ccc(O)cc1	67.7	-11.0	54.1*	-4.9	-2.9	-1.4	47.9*	52.6*
Cc1ccc(C)c(NC(=O)CSc2ccc(-c3cccs3)nn2)c1	-4.1	0.3	2.5	2.8	0.2	-0.6	/	/
O=[N+]([O-])c1cccc(-c2ccc(/C=N/Nc3nc(N4CCCCC4)nc(N4CCCCC4)n3)o2)c1	/	9.3	45.6	?	0.2	4.2	/	/
Cc1cc(NC(=O)CC2CCCC2)n(-c2nc3ccccc3[nH]2)n1	31.2	20.7	56.6*	18.8	13.2	0.4	11.1	/
CCc1[nH]c(C(=O)O)c(C)c1C(=O)OC	-13.8	2.1	-15.1	-6.7	0.5	1.3	/	/
Cc1cccc(N(Cc2cc3ccccc3[nH]c2=O)C(=O)c2cccs2)c1	10.0	-1.4	-0.8	6.3	-1.1	-0.4	/	/
N#C/C(N=Nc1ccccc1O)=N\Nc1ccccc1O	8.8	115.2*	81.9*	29.3	-2.4	7.3	93.9*	17.5
CC(=O)N1c2ccc(C)cc2C(c2ccccc2)CC1C (stereo not drawn)	9.0	-6.9	73.6*	16.0	1.6	-0.4	35.0	70.7*
O=C(C1CC1)N1c2ccccc2Sc2ccccc21	71.1	1.3	61.4*	-8.0	-6.4	5.2	55.4*	75.0*
CCN(Cc1ccccc1)C(=O)Cn1c(=O)n(CC(=O)NCc2ccco2)c(=O)c2sccc21	0.8	0.7	-5.9	3.8	-0.3	0.1	/	/
N#Cc1nc(-c2cccs2)oc1N1CCN(c2ccccc2)CC1	/	-12.0	25.2	2.1	0.4	0.1	/	/
Cc1nc2ccc(S(=O)(=O)NCC(=O)N3CCC(C)CC3)cc2s1	-7.4	-2.2	21.3	-2.3	-4.4	-1.7	/	/
COc1ccc(NC(=O)CN2C(=O)C(=O)N(C3CCCC3)C2=O)c(OC)c1	-11.5	0.8	35.9	/	0.2	0.6	/	/
CC1=C(C(=O)OCc2ccccc2)C(c2ccccc2OS(=O)(=O)c2ccccc2[N+](=O)[O-])NC(=O)N1CCCC(=O)O (stereo not drawn)	11.1	-4.0	-10.6	14.8	-2.4	0.4	/	/
CCn1c(SCC(=O)NNC(=O)c2ccc(OC)cc2)nnc1-c1ccco1	-2.2	-16.6	-9.3	1.1	-3.2	-0.7	/	/
O=c1ccc2ccc(Oc3ccc([N+](=O)[O-])cc3[N+](=O)[O-])cc2o1	58.8	0.5	57.6*	-1.9	1.6	-1.4	60.0*	71.7*
C=C1C(C(=O)Nc2ccc(OC)cc2)C1C(=O)Nc1ccc(OC)cc1 (stereo not drawn)	-6.7	-6.4	71.8*	-7.1	-1.1	1.2	25.2	/
COC(=O)c1c(C)nn(-c2ccc(F)c(Cl)c2)c1-c1cc(C)on1	0.3	2.8	-3.9	7.7	3.5	-0.8	/	/
Cc1cc(C)c2nc(NNC(=O)c3ccc(S(=O)(=O)N4CC(C)CC(C)C4)cc3)sc2c1 (stereo not drawn)	118.0*	105.7*	83.9*	61.8*	11.5	1.0	69.7*	23.2
COc1ccc(C(CNC(=O)c2cccc(NS(=O)(=O)c3ccc(Br)cc3)c2)N(C)C)cc1 (stereo not drawn)	/	0.1	16.4	-8.6	-3.0	1.7	/	/
COc1cccc(N2CCN(C(=O)c3ccc(CS(=O)c4ccccc4C)o3)CC2)c1 (stereo not drawn)	54.1	7.2	50.9*	7.7	9.6	-0.1	50.5*	73.8*
COc1ccc(NC(=S)N/N=C2\CC(C)(C)Oc3ccc(OC)cc32)cc1	6.3	5.3	26.6	15.4	1.1	-0.7	/	/
COC(=O)c1cn(C(=O)c2ccccc2Cl)c2ccccc12	32.2	-5.0	19.1	-2.3	6.4	-0.4	/	/
O=C(NC1CC1)C1CCN(c2ncnc3c2sc2cccc(F)c23)CC1	-4.5	0.2	30.8	10.7	-2.7	0.2	/	/
SMILES	CSC inhib	Beta cell apopt	Mdm2 MdmX PPI	T cruzi repl	UPR XBP1 act	CHOP UPR activ	Mdm2-MdmX conf	FLuc counter
CC[C@]12c3[nH]c4ccc(OC)cc4c3CCN1C(=O)C(CC(=O)NCC13CC4CC(CC(C4)C1)C3)C[C@@H]2C(=O)N1CCN(C(=O)C2CC2)CC1 (stereo partly drawn)	/	/	44.8	/	1.9	8.0	/	/
CC(C)(CO)NCc1c(OCc2ccc(Cl)cc2)ccc2ccccc12	24.2	11.5	54.6*	33.3	-0.2	0.8	29.2	/
COCCn1c(SC(C)C(=O)Nc2ncc(Cl)cc2Cl)nc2ccccc21 (stereo not drawn)	22.1	-1.1	66.7*	3.3	0.0	0.6	50.0*	57.8*
Cc1ccc(CNC(=O)CSc2nc3n[nH]c(C)c3c(=N)n2-c2cccc(C)c2)cc1	/	0.5	21.4	-0.6	0.4	-1.7	/	/
CCN(CC)C(=O)c1cc(C(C)(C)C)c(O)c(C(C)(C)C)c1	13.5	-0.8	3.3	12.9	-0.5	2.4	/	/
Cc1ccc(C(=O)NCCNc2nc3cc(C)c(C)cc3cc2C)cc1	48.1	11.6	65.1*	5.1	21.9	-1.2	10.4	/
Cc1ccc(CSc2nc3ccccc3cc2C=O)cc1	69.5	39.3	64.0*	-14.9	26.9	2.0	64.8*	80.0*
COc1ccc(OC)c(-n2nnnc2SCC(=O)Nc2ccc3c(c2)OCCO3)c1	-3.1	1.3	81.9*	-6.5	8.7	0.1	1.3	/
COc1ccc(S(=O)(=O)N(C)C[C@H]2Oc3ccc(NC(=O)Nc4ccc(C(F)(F)F)cc4)cc3C(=O)N([C@H](C)CO)C[C@@H]2C)cc1	21.0	7.0	73.8*	/	-2.9	0.5	8.1	/
CCOc1ccc(/C=C/C(O)=C2/C(=O)N(C)C3(C)CC2c2ccccc2O3)cc1OC (stereo not drawn)	78.3*	-0.2	66.6*	35.5	-2.4	0.1	69.2*	41.3*
NC(=O)CC(NC(=O)Cc1ccc(Br)cc1)c1ccc(NCc2cc(F)ccc2F)c([N+](=O)[O-])c1 (stereo not drawn)	?	3.0	55.4*	8.0	-0.5	-1.7	-10.4	/
COC(=O)c1c(C)[nH]c(-c2csc(N)n2)c1C	60.0	22.5	65.4*	-79.8	-1.2	0.3	61.0*	85.2*
C/C(Cn1cnc([N+](=O)[O-])n1)=N\NC(=O)c1ccncc1	-1.0	-3.7	-29.6	48.7	-0.8	-0.5	/	/
CC(C)(C)c1ccc(C(=O)NC(=S)Nc2nc3c(s2)CCCC3)cc1	79.8*	12.9	60.5*	46.1	-2.7	-1.7	51.1*	101.5*
